Reference: ChEMBL document CHEMBL3351606, “Targeting (cellular) lysosomal acid ceramidase by B13: design, synthesis and evaluation of novel DMG-B13 ester prodrugs” (Bioorg Med Chem, 2014)
≈ marks a conversion by molar mass, not a printed value. Calls of active or inactive are those of the source. No cut-off for these calls is given here.

Key:
MCF7 [1] = assay: Induction in Cer level in human MCF7 cells at 50 uM after 1 hr by LC-MS/MS analysis; assay type: functional
[2] = molecular target: T1, Acid ceramidase (Homo sapiens) (UniProt Q13510); details: MCF7, 50 uM
T1 sequence (whole entry): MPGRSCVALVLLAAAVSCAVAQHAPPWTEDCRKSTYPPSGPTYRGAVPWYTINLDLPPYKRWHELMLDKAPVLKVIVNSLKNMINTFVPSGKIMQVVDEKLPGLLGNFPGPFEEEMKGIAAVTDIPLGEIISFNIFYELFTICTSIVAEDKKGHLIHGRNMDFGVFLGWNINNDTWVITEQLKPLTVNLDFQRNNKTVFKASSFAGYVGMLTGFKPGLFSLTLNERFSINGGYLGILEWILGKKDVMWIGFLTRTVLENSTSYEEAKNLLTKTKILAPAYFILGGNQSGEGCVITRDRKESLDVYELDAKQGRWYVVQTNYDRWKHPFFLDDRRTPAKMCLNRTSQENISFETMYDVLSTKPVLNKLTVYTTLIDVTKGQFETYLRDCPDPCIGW

MCF7 [3] = assay: Induction in Cer level in human MCF7 cells at 50 uM after 24 hrs hr by LC-MS/MS analysis; assay type: functional
MCF7 [4] = assay: Drug formation in human MCF7 cells treated with LCL522 up to 2 to 5 hrs by LC-MS/MS analysis; assay type: ADME, cell-based
Summary of the method: (§1)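 MCF7 cells (RPMI 1640, 10% FBS) treated with test compound or vehicle (ethanol) over a time course up to 24 h; after washing with cold PBS and scraping, pellets spiked with internal standards, lipids extracted (ethyl acetate/isopropanol/water) and compounds quantified by LC–MS/MS in positive MRM mode against calibration curves, normalized to lipid phosphate; duplicates.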

MCF7 [5] = assay: Effect on lysosomal stability in human MCF7 cells assessed as recovery of Lysotracker Red uptake at 10 uM after 5 hrs by FACS analysis; assay type: functional, cell-based
Summary of the method: (§2)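 MCF7 cells seeded overnight, medium switched to 2% FBS with compound in ethanol or ethanol alone, 1 or 5 h at 37 °C, then Lysotracker Red DND-99 200 nM for 30 min at 37 °C. Cells trypsinized, washed and analysed by FACS (564–606 nm), at least 10,000 events per sample; lower fluorescence read as higher lysosomal pH; triplicates, % of control.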

MCF7 [6] = assay: Reduction in Sph level in human MCF7 cells at 50 uM after 24 hrs by LC-MS/MS analysis; assay type: functional; details: MCF7, 24 h
[7] = molecular target: T1, Acid ceramidase (Homo sapiens); details: MCF7, 50 uM; remark: listed apart in the source
[8] = test system: Alkaline ceramidase 2 (Homo sapiens); assay: Inhibition of AlkCDase in microsomes of human HeLa cells using D-e-C18:1-Cer substrate up to 250 uM after 30 mins
MCF7 [9] = assay: Reduction in Sph level in human MCF7 cells at 50 uM after 5 hrs by LC-MS/MS analysis; assay type: functional; details: MCF7, 5 h
Acid ceramidase = molecular target: T2, Acid ceramidase (Homo sapiens, UniProt Q13510); assay: Inhibition of ACDase in human MCF7 cell lysate using [9,10-3H] De-C16-Cer substrate after 1 hr by scintillation counting analysis
T2 sequence (Q13510 whole entry): T1 sequence (whole entry)

[10] = Solubility in water at 25 degC; assay type: physicochemical
MCF7 [11] = assay: Reduction in Sph level in human MCF7 cells at 30 uM by LC-MS/MS analysis; assay type: functional, cell-based
[12] = molecular target: T1, Acid ceramidase (Homo sapiens); assay: Inhibition of ACDase in human MCF7 cells at 10 uM after 1 hr by cellular/scintillation counting analysis; assay type: cell-based
Summary of the method: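 MCF7 cells treated 1 h with compound or vehicle, washed in cold PBS and scraped; lysate ACDase activity then measured at pH 4.5 with [9,10-3H] D-e-C16-Cer, 1 h at 37 °C, released [3H]palmitic acid counted; pmol/mg protein/h, % control; quadruplicates.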

[13] = molecular target: T1, Acid ceramidase (Homo sapiens); assay: Inhibition of ACDase in human MCF7 cell lysate using [9,10-3H] De-C16-Cer substrate at 50 uM after 1 hr by scintillation counting analysis; assay type: cell-free
Summary of the method: (§3)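 ACDase activity in MCF7 lysate (pH 4.5): [9,10-3H] D-e-C16-Cer and compound dried with 0.2% Triton X-100/0.4% cholate, then protein and 0.2 M acetate buffer with 0.5% Triton X-100 (pH 4.5) added; 1 h at 37 °C, stopped with Dole's solution; released [3H]palmitic acid scintillation-counted, pmol/mg protein/h, % control; duplicates.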

[14] = molecular target: T1, Acid ceramidase (Homo sapiens); details: MCF7, 50 uM; remark: listed apart in the source
MCF7 [15] = assay: Reduction in alpha-ACDase level in human MCF7 cells at 1 uM by Western blot analysis
MCF7 [16] = assay: Induction in Cer level in human MCF7 cells at 10 uM after 1 hr by LC-MS/MS analysis; assay type: functional
Summary of the method: (§4)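 MCF7 cells treated 1 h with compound or ethanol vehicle; pellets spiked with internal standards, lipids extracted and Sph and total Cer quantified by LC–MS/MS in MRM mode, expressed as pmol per nmol lipid phosphate and as % of control; duplicates.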

MCF7 [17] = assay: Reduction in alpha-ACDase level in human MCF7 cells at 10 uM by scintillation counting analysis; assay type: functional, cell-based; details: in the assay text read “Western blot analysis” for “scintillation counting analysis”, TDE = time-dependent effect
Summary of the method: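 MCF7 cells treated 1 and 5 h with compound or vehicle; lysates (35 µg protein) run on SDS gels, blotted, probed with mouse monoclonal anti-ACDase and HRP secondary; bands of the cleaved alpha-ACDase chain quantified by densitometry, normalized to actin, % control.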

MCF7 [18] = assay: Drug uptake in human MCF7 cells assessed as drug level at 10 uM after 24 hrs by LC-MS/MS analysis; assay type: ADME, cell-based; details: mcf7, 24 h; summary of the method: as §1
[19] = test system: Alkaline ceramidase 2 (Homo sapiens); assay: Inhibition of AlkCDase in human HeLa cells expressing […] assessed as fold increase in Sph level at 10 uM after 1 hr by LC-MS/MS analysis
[20] = molecular target: Neutral ceramidase (Homo sapiens) (UniProt Q9NR71); assay: Inhibition of NCDase in human HeLa cells expressing ASAH2 assessed as increase in Sph level at 10 uM after 1 hr by LC-MS/MS analysis; assay type: cell-based
Summary of the method: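 HeLa cells stably carrying ACER2, ASAH2 or empty vector, grown to 60% confluence, given tetracycline 5 ng/mL overnight, then treated 1 h with compound (1 or 10 µM) or ethanol; sphingolipids extracted and Sph measured by LC–MS/MS per nmol lipid phosphate, also given as Sph ratio of ACER2 or ASAH2 cells to vector cells.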

[21] = molecular target: T1, Acid ceramidase (Homo sapiens); assay: Inhibition of ACDase in human MCF7 cell lysate using [9,10-3H] De-C16-Cer substrate at 20 uM after 1 hr by scintillation counting analysis; assay type: cell-free; summary of the method: as §3
MCF7 [22] = assay: Reduction in Sph level in human MCF7 cells at 10 uM after 1 hr by LC-MS/MS analysis; assay type: ADME, cell-based; details: MCF7, 1 h; summary of the method: as §4
MCF7 [23] = assay: Reduction in Sph level in human MCF7 cells at 1 uM after 1 hr by LC-MS/MS analysis; assay type: ADME, cell-based; details: MCF7, 1 h, read-out: INH; summary of the method: as §4
[24] = test system: Alkaline ceramidase 2 (Homo sapiens); assay: Inhibition of AlkCDase in human HeLa cells expressing […] assessed as fold increase in Sph level at 1 uM after 1 hr by LC-MS/MS analysis
[25] = molecular target: Neutral ceramidase (Homo sapiens) (UniProt Q9NR71); assay: Inhibition of NCDase in human MCF7 cells assessed as release of [3H] palmitic acid at 10 uM after 1 hr
MCF7 [26] = assay: Reduction in Sph level in human MCF7 cells at 1 uM after 5 hrs by LC-MS/MS analysis; assay type: ADME, cell-based; details: MCF7, 5 h
[27] = molecular target: T3, Sphingomyelin phosphodiesterase (Homo sapiens) (UniProt P17405); assay: Inhibition of lysosomal ASMase activity in human MCF7 cells assessed as [methyl-14C]choline release at 1 uM after 1 hr; assay type: cell-based
T3 sequence (whole entry): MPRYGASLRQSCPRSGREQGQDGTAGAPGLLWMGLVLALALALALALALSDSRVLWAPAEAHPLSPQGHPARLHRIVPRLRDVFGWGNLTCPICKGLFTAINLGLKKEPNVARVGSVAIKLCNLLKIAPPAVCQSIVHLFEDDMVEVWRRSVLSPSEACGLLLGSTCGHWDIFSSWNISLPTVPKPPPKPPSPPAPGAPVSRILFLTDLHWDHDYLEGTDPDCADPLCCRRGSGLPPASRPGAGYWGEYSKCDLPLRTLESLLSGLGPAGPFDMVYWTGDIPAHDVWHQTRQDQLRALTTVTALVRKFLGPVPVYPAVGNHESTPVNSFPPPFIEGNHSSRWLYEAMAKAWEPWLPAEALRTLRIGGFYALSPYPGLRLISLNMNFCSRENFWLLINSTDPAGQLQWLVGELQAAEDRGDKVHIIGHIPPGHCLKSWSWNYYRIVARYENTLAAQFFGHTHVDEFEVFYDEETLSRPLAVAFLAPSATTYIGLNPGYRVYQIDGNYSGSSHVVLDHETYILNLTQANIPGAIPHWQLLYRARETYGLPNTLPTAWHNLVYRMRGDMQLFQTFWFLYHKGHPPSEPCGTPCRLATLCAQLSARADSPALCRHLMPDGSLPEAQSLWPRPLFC
Summary of the method: (§5)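 MCF7 cells treated 1 h with compound or vehicle, lysed in 0.2% Triton X-100/50 mm Tris-HCl pH 7.4 with EDTA and protease/phosphatase inhibitors; clarified lysate incubated with 100 µM porcine brain SM plus choline-[methyl-14C] SM in Triton micelles, 250 mM sodium acetate pH 5.0, 1.0 mM EDTA, 30 min at 37 °C; aqueous-phase 14C counted after Folch extraction; triplicates, % control.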

[28] = molecular target: T3, Sphingomyelin phosphodiesterase (Homo sapiens); assay: Inhibition of lysosomal ASMase activity in human MCF7 cells assessed as [methyl-14C]choline release at 10 uM after 1 hr; assay type: cell-based; summary of the method: as §5
[29] = Toxicity in rat; assay type: organism-based; details: in vivo
[30] = test system: Alkaline ceramidase 2 (Homo sapiens); assay: Inhibition of AlkCDase in human HeLa cells expressing […] assessed as increase in Sph level at 10 uM after 1 hr by LC-MS/MS analysis
MCF7 [31] = assay: Effect on lysosomal stability in human MCF7 cells assessed as increase in Lysotracker Red uptake at 10 uM after 5 hrs by FACS analysis; assay type: ADME, cell-based; details: mcf7, 5 h; summary of the method: as §2
MCF7 [32] = assay: Drug formation in human MCF7 cells treated with LCL596 up to 2 to 5 hrs by LC-MS/MS analysis; assay type: ADME, cell-based; summary of the method: as §1

Neutral ceramidase (Homo sapiens), sequence (Q9NR71 whole entry): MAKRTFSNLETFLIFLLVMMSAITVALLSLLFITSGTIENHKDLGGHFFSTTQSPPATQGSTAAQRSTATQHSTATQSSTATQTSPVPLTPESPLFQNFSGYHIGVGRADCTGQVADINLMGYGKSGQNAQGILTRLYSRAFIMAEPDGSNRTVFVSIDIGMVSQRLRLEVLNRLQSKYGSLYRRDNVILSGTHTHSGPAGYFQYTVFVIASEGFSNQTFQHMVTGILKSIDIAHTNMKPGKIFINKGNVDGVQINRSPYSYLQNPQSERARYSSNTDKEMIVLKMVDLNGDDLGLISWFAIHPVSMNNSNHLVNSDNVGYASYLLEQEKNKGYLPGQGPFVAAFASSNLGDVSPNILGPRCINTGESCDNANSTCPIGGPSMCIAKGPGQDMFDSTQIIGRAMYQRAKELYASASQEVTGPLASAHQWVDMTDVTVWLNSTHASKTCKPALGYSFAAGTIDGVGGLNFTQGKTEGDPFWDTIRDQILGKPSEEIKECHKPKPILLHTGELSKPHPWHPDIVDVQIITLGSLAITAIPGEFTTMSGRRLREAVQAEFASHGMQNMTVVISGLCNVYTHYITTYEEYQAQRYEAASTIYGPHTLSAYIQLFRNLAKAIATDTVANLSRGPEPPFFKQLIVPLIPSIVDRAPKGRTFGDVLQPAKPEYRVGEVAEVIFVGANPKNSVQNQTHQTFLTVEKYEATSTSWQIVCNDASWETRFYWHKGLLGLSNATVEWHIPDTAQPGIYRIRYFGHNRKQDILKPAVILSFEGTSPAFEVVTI

Structure (SMILES) | Drug metabolism (MCF7 [4]) | Activity (MCF7 [5]) | solubility [10] [mg/mL] | inhibition [12] | inhibition [13] | Activity (MCF7 [16]) | Drug uptake (MCF7 [18]) | inhibition [21] | inhibition at 10 µM (MCF7 [22]) [%] | LD50 [29] [mg/kg] | further results
CCCCCCCCCCCCCC(=O)N[C@H](CO)[C@H](O)c1ccc([N+](=O)[O-])cc1 | metabolite_detected | inactive | 0.008 (≈ 18.9 µM) | Active | 95% |  |  |  |  |  | Activity (MCF7 [1]): 140%; inhibition [2]: 20%; Activity (MCF7 [3]): 270%; inhibition at 50 µM (MCF7 [6]): 40%; inhibition [7]: 40%; inhibition [8]: inactive; inhibition at 50 µM (MCF7 [9]): 70%; IC50 (Acid ceramidase): 27.7 µM; inhibition (MCF7 [11]): Active; inhibition [14]: 50%
CCCCCCCCCCCCCC(=O)N[C@H](COC(=O)CN(C)C)[C@H](OC(=O)CN(C)C)c1ccc([N+](=O)[O-])cc1.Cl |  | Active | 430 | Active | Active | 130% | 27% | Active | 97 | 3900 | Activity (MCF7 [15]): inactive; inhibition (MCF7 [17]): tde; fold change (FC) [19]: 5; inhibition [20]: inactive; inhibition at 1 µM (MCF7 [23]): 80%; fold change (FC) [24]: 2; inhibition [25]: inactive; inhibition at 1 µM (MCF7 [26]): 50%; inhibition [27]: 30%; inhibition [28]: 85%; inhibition [30]: Active
CCCCCCCCCCCCCC(=O)N[C@H](COC(=O)CN(C)C)[C@H](O)c1ccc([N+](=O)[O-])cc1.Cl | metabolite_detected |  |  | Active | Active | inactive | Active | Active | 60 | 3900 | Activity (MCF7 [31]): 180%
CCCCCCCCCCCCCC(=O)N[C@H](CO)[C@H](OC(=O)CN(C)C)c1ccc([N+](=O)[O-])cc1.Cl |  |  |  | Active | Active | inactive | Active | Active | 60 | 3900 | Drug metabolism (MCF7 [32]): metabolite_detected
